A word on the IC50: it is the midpoint of a concentration-inhibition curve. As a reminder, the CC50 is the concentration giving 50% cytotoxicity. A low value points to greater toxicity to the cells.

This is an account of results in ChEMBL document CHEMBL4428027, “3-Hydroxypyrimidine-2,4-diones as Selective Active Site Inhibitors of HIV Reverse Transcriptase-Associated RNase H: Design, Synthesis, and Biochemical Evaluations” (J Med Chem, 2016).

The target of data set [1] is T1, Human immunodeficiency virus type 1 reverse transcriptase (Human immunodeficiency virus 1, UniProt Q72547). As to the kind of experiment: Inhibition of re-constituted HIV1 reverse transcriptase RNase H domain fragment. Particulars: read-out: IC50; call rule not given here. Put shortly: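 Secondary check using a catalytically active, isolated HIV RNase H domain fragment (reconstituted) with duplex substrate HTS-1.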

Data set [2] has as its target T1, Human immunodeficiency virus type 1 reverse transcriptase. As to the kind of experiment: Inhibition of RNase H activity of full length recombinant HIV1 reverse transcriptase assessed as reduction in DNA 3'-end cleavage using HTS2 substrate. Put shortly:
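Recombinant p66/p51 RT heterodimer. Fluorescent RNA/DNA duplex substrate HTS-2 reports DNA 3′-end-directed (polymerase-dependent) cleavage. IC50 is the mean of at least three independent experiments.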

The target is the same in data set [3]. As to the kind of experiment: Inhibition of polymerase activity of HIV1 reverse transcriptase using poly(rA)-oligo(dT)16 and [3H]-TTP incubated for 20 mins by liquid scintillation spectrometry. A digest of the protocol: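 Reaction mix: 10 µM [3H]-TTP, 40 nM poly(rA)-oligo(dT)16, 50 mM Tris-HCl pH 7.4 (37°C), 60 mM KCl, 5 mM MgCl2. Started with 10 nM RT; 20 min at 37°C. Quenched in ice-cold 10% TCA with 20 mM sodium pyrophosphate, then glass-fibre filtered and washed with TCA and ethanol. Label incorporation read by liquid scintillation.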

Data set [4] has the same target. The experiment in a line: Inhibition of RNase H activity of full length recombinant HIV1 reverse transcriptase assessed as reduction in nonspecific internal cleavage using HTS1 substrate. The following applies: read-out: IC50. Put shortly:
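Recombinant p66/p51 RT heterodimer. Fluorescent RNA/DNA duplex substrate HTS-1 measures internal cleavage. IC50 is the mean of at least three independent experiments.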

A short description of data set [5]: Toxicity against human HeLa P4/R5 cells. It is filed as cell-based.
The target in data set [6] is T1, Human immunodeficiency virus type 1 reverse transcriptase. As to the kind of experiment: Inhibition of RNase H activity of full length recombinant HIV1 reverse transcriptase assessed as reduction in RNA 5'-end directed cleavage using HTS3 substrate.

Take `COc1cccc(-c2cccc(Oc3cc(=O)n(O)c(=O)n3C)c2)c1`: the IC50 in data set [1] is 3.6 µM; in data set [2] (read-out: IC50), 17 µM; in data set [3] it was “Not Active”; in data set [4], 1 µM; in data set [6] (read-out: IC50), 9.4 µM. Moreover, it took 5 µM to reach half-maximal cytotoxicity in data set [5] (CC50).
Regarding `COc1ccccc1-c1ccc(Nc2cc(=O)n(O)c(=O)n2C)cc1`, the IC50 was 9.3 µM in data set [2] (read-out: IC50), “Not Active” in data set [3], 2.8 µM in data set [4] and 8.9 µM in data set [6] (read-out: IC50).
Regarding `Cn1c(Oc2ccc(-c3ccc(C(F)(F)F)cc3)cc2)cc(=O)n(O)c1=O`, the concentration for half-maximal inhibition (IC50) result in data set [2] was “Not Active”; in data set [3], “Not Active”; in data set [4] it was 6.2 µM; in data set [6], “Not Active”.
Turning to `Cn1c(Oc2cccc(-c3ccc(C#N)cc3)c2)cc(=O)n(O)c1=O`, the IC50 is 6.9 µM in data set [2] (read-out: IC50), “Not Active” in data set [3], 1.2 µM in data set [4] and 3.9 µM in data set [6] (read-out: IC50).
With `COc1ccccc1-c1ccccc1Oc1cc(=O)n(O)c(=O)n1C`, the IC50 in data set [1] is 13 µM; in data set [2], “Not Active”; in data set [3], “Not Active”; in data set [4] it was 8.1 µM; in data set [6], “Not Active”. The compound further returned a CC50 in data set [5] of 8 µM.
For `O=c1nc(Nc2ccc(-c3cnc4ccccc4c3)cc2)c2cccnc2n1O`, the half-maximal cytotoxic concentration (CC50) in data set [5] was determined as 2 µM.
In the case of `O=c1cc(Nc2ccc(-c3ccccc3)cc2)[nH]c(=O)n1O`, the IC50 in data set [1] was 0.15 µM; in data set [2] (read-out: IC50), 0.3 µM; in data set [3] (read-out: IC50), 2 µM; in data set [4] it was 0.25 µM; in data set [6] (read-out: IC50) it was 0.3 µM. This compound also came in with a CC50 in data set [5] greater than 25 µM.
As to `O=c1cc(Nc2ccc(-c3cccc(O)c3)cc2)[nH]c(=O)n1O`, the IC50 in data set [2] (read-out: IC50) was determined as 0.43 µM; in data set [3] (read-out: IC50) it was 0.79 µM; in data set [4], 0.22 µM; in data set [6] (read-out: IC50), 0.4 µM.
As for `COc1ccc(-c2cccc(Nc3cc(=O)n(O)c(=O)n3C)c2)cc1`, the IC50 in data set [1] was 1.1 µM; in data set [2] (read-out: IC50), 2.6 µM; in data set [3] (read-out: IC50), 3.6 µM; in data set [4], 0.5 µM; in data set [6] (read-out: IC50) it was 3.1 µM. The CC50 in data set [5] was determined as 3 µM.
For the compound `COc1ccc(-c2cccc(Nc3cc(=O)n(O)c(=O)n3C)c2)cc1OC`, the IC50 was determined as 0.9 µM in data set [1]; 2.2 µM in data set [2] (read-out: IC50); 5.8 µM in data set [3] (read-out: IC50); 0.5 µM in data set [4]; 3 µM in data set [6] (read-out: IC50). In data set [5], this compound yielded a CC50 of 10 µM.
As for `Cn1c(Nc2cccc(-c3cncnc3)c2)cc(=O)n(O)c1=O`, the IC50 in data set [1] is 0.9 µM; in data set [2] (read-out: IC50) it was 4.1 µM; in data set [3], “Not Active”; in data set [4] it was 1.4 µM; in data set [6] (read-out: IC50), 3.9 µM. Besides, in data set [5], the CC50 is greater than 25 µM.
In the case of `COc1cc(OC)cc(-c2ccc(Nc3cc(=O)n(O)c(=O)n3C)cc2)c1`, the IC50 was 1.8 µM in data set [1]; 7.2 µM in data set [2] (read-out: IC50); 6.5 µM in data set [3] (read-out: IC50); 1.6 µM in data set [4]; 9.2 µM in data set [6] (read-out: IC50). In data set [5], this compound registered a CC50 of 15 µM.
For the compound `COc1ccccc1-c1cccc(Oc2cc(=O)n(O)c(=O)n2C)c1`, the IC50 was 4.4 µM in data set [1]; “Not Active” in data set [2]; “Not Active” in data set [3]; 2.5 µM in data set [4]; 13 µM in data set [6] (read-out: IC50). In data set [5], this compound gave a CC50 of 6 µM.
For the compound `COc1ccccc1-c1ccc(Oc2cc(=O)n(O)c(=O)n2C)cc1`, the IC50 in data set [1] was 6.2 µM; in data set [2], “Not Active”; in data set [3], “Not Active”; in data set [4], 2.8 µM; in data set [6] (read-out: IC50), 22 µM. This compound also gave a CC50 in data set [5] of 5 µM.
Consider `COc1cccc(-c2ccc(Nc3cc(=O)n(O)c(=O)n3C)cc2)c1`, for which the IC50 is 1.7 µM in data set [1]; 3.5 µM in data set [2] (read-out: IC50); “Not Active” in data set [3]; 0.8 µM in data set [4]; 5.1 µM in data set [6] (read-out: IC50). In data set [5], this compound came in with a CC50 of 6 µM.
As to `Cn1c(Oc2ccccc2-c2ccccc2O)cc(=O)n(O)c1=O`, the IC50 entry in data set [2] is “Not Active”; in data set [3], “Not Active”; in data set [4], 11 µM; in data set [6], “Not Active”.
Turning to `Cn1c(Oc2ccc(-c3ccc(Cl)cc3)cc2)cc(=O)n(O)c1=O`, the IC50 result in data set [2] is “Not Active”; in data set [3], “Not Active”; in data set [4] it was 2.4 µM; in data set [6] (read-out: IC50) it was 11 µM.
Take `O=c1cc(Nc2ccc(-c3ccc(Cl)cc3)cc2)[nH]c(=O)n1O`: the IC50 in data set [2] (read-out: IC50) worked out at 0.66 µM; in data set [3] (read-out: IC50) it was 0.99 µM; in data set [4], 0.47 µM; in data set [6] (read-out: IC50) it was 0.6 µM.
In the same order, the values of `O=c1cc(Nc2ccc(-c3ccc(O)cc3)cc2)[nH]c(=O)n1O` are 0.45 µM, 0.82 µM, 0.18 µM and 0.37 µM.
As for `Cc1noc(C)c1-c1ccccc1Nc1cc(=O)n(O)c(=O)n1C`, the IC50 result was “Not Active” in data set [2], “Not Active” in data set [3], 6.6 µM in data set [4] and “Not Active” in data set [6].
Regarding `O=c1cc(Nc2ccc(-c3ccccc3O)cc2)[nH]c(=O)n1O`, the IC50 in data set [2] (read-out: IC50) amounted to 0.49 µM; in data set [3] (read-out: IC50), 0.83 µM; in data set [4], 0.24 µM; in data set [6] (read-out: IC50) it was 0.46 µM.
Regarding `O=c1cc(Nc2cccc(-c3ccc(Cl)cc3)c2)[nH]c(=O)n1O`, the 50% inhibitory concentration (IC50) is 0.45 µM in data set [2] (read-out: IC50), 0.86 µM in data set [3] (read-out: IC50), 0.22 µM in data set [4] and 0.37 µM in data set [6] (read-out: IC50).
With `Cn1c(Oc2ccc(-c3cccc(C#N)c3)cc2)cc(=O)n(O)c1=O`, the IC50 was 13 µM in data set [2] (read-out: IC50), “Not Active” in data set [3], 1.9 µM in data set [4] and 11 µM in data set [6] (read-out: IC50).
Consider `Cc1ccc(-c2cccc(Nc3cc(=O)n(O)c(=O)n3C)c2)cc1`, for which the IC50 in data set [2] (read-out: IC50) was 7.2 µM; in data set [3] (read-out: IC50), 17 µM; in data set [4] it was 1.7 µM; in data set [6] (read-out: IC50), 6.2 µM.
Turning to `Cn1c(Oc2ccccc2-c2ccc(Cl)cc2)cc(=O)n(O)c1=O`, the IC50 entry was “Not Active” in data set [2], 14 µM in data set [3] (read-out: IC50), 3.3 µM in data set [4] and 13 µM in data set [6] (read-out: IC50).
Regarding `COc1ccc(-c2ccc(Nc3cc(=O)n(O)c(=O)n3C)cc2)c(OC)c1`, the IC50 in data set [2] (read-out: IC50) was 4.3 µM; in data set [3], “Not Active”; in data set [4] it was 1.5 µM; in data set [6] (read-out: IC50), 5.3 µM.
As to `Cn1c(Oc2ccc(-c3ccncc3)cc2)cc(=O)n(O)c1=O`, the IC50 result was “Not Active” in data set [2], “Not Active” in data set [3], 3.7 µM in data set [4] and 10 µM in data set [6] (read-out: IC50).
Consider `Cn1c(Oc2ccc(-c3ccc(C#N)cc3)cc2)cc(=O)n(O)c1=O`, for which the IC50 in data set [2] (read-out: IC50) is 11 µM; in data set [3] it was “Not Active”; in data set [4], 2.5 µM; in data set [6] (read-out: IC50), 4.7 µM.
For `Cn1c(Oc2cccc(-c3cccc(C#N)c3)c2)cc(=O)n(O)c1=O`, the IC50 in data set [2] (read-out: IC50) was 6.7 µM; in data set [3], “Not Active”; in data set [4], 0.9 µM; in data set [6] (read-out: IC50), 4.6 µM.
For `Cn1c(Nc2cccc(-c3ccc(O)cc3)c2)cc(=O)n(O)c1=O`, the IC50 was 3.8 µM in data set [2] (read-out: IC50), 12 µM in data set [3] (read-out: IC50), 0.75 µM in data set [4] and 2.7 µM in data set [6] (read-out: IC50).
